From ChEMBL document CHEMBL4602651, “Development of selective mono or dual PROTAC degrader probe of CDK isoforms” (Eur J Med Chem, 2020) come the findings set out here.

Assay [1] concerns the target T1, Protein cereblon/Cyclin-dependent kinase 2 (Homo sapiens) (UniProt P24941+Q96SW2). Kind of assay: Protac activity at CRBN/CDK2 in AR-negative human PC3 cells assessed as induction of CDK2 protein degradation at 1 uM after 12 hrs by Western blot analysis. It counts as cell-based. As to conditions: PC-3. In outline: (§1)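 PC-3 cells (5 × 10^5 per well) treated 12 h at single concentrations (50 nM, 500 nM, 1, 5 or 30 µM). RIPA lysates (50 µg) run on 10% SDS-PAGE and immunoblotted for CDK2, CDK5, CDK9 with β-tubulin loading control, then detected by chemiluminescence. Band intensities quantified densitometrically.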
Background: A western blot detects proteins with antibodies after separation by electrophoresis.

Assay [2] concerns the target T1, Protein cereblon/Cyclin-dependent kinase 2 (Homo sapiens). Kind of assay: Protac activity at CRBN/CDK2 in AR-negative human PC3 cells assessed as induction of CDK2 protein degradation at 30 uM after 12 hrs by Western blot analysis. It counts as cell-based. The conditions noted are these: PC-3. In outline:
as §1

The target of assay [3] is T2, Protein cereblon/Cyclin-dependent kinase 9 (Homo sapiens) (UniProt P50750+Q96SW2). Kind of assay: Protac activity at CRBN/CDK9 in AR-negative human PC3 cells assessed as induction of CDK9 protein degradation at 30 uM after 12 hrs by Western blot analysis. The format is cell-based. The conditions noted are these: PC-3. In outline: (§2)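 PC-3 cells (DMEM/F12 1:1, 10% FBS, 1% pen/strep, 37 °C, 5% CO2) plated at 5 × 10^5 per well, exposed to compound for 12 h. RIPA lysates with protease inhibitors; 50 µg total protein run on 10% SDS-PAGE, transferred to PVDF, blocked in 5% milk/TBS-T. Probed with anti-CDK9 (1/1000), β-tubulin loading control, HRP secondary, chemiluminescence; bands scored as degradation detected or not.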
T2 sequence (P50750 whole entry, looked up): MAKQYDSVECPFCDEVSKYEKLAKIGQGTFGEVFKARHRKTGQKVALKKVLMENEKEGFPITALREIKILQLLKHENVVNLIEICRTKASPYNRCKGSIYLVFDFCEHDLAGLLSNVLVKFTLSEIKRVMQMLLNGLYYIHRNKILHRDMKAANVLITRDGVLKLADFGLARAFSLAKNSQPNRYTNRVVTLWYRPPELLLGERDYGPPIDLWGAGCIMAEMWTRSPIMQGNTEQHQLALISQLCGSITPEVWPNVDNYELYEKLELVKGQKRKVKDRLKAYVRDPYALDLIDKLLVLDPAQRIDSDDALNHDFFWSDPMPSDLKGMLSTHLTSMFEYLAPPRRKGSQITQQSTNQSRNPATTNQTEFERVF
T2 sequence (Q96SW2 whole entry, looked up): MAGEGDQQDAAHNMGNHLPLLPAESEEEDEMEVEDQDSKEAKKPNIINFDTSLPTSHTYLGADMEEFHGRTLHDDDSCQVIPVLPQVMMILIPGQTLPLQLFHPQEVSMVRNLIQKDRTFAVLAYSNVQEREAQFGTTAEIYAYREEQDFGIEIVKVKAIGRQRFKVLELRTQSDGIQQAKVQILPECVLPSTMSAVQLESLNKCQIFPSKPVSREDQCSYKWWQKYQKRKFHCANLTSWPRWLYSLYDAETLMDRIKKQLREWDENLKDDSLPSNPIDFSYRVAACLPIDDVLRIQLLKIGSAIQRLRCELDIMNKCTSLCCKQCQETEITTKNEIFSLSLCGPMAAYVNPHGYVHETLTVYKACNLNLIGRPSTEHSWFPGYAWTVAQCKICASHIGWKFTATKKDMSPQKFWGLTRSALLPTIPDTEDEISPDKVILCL

Assay [4] has as its target T1, Protein cereblon/Cyclin-dependent kinase 2 (Homo sapiens). Briefly: Protac activity at CRBN/CDK2 in AR-negative human PC3 cells assessed as induction of CDK2 protein degradation at 50 nM after 12 hrs by Western blot analysis. The conditions noted are these: PC-3. It counts as cell-based. In outline: as §1
The target of assay [5] is T2, Protein cereblon/Cyclin-dependent kinase 9 (Homo sapiens). Briefly: Protac activity at CRBN/CDK9 in AR-negative human PC3 cells assessed as induction of CDK9 protein degradation at 50 nM after 12 hrs by Western blot analysis. It counts as cell-based. The conditions noted are these: PC-3. In outline: as §2
Assay [6] relates to PC-3. Kind of assay: Antiproliferative activity against AR-negative human PC3 cells assessed as reduction in cell viability after 5 days by CCK8 assay. The format is functional, cell-based. The conditions noted are these: PC-3, 120 h. In outline: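 Cells seeded at 3 × 10^3 per well for 24 h, then dosed in 10-point, 3-fold serial dilution from 10 µM. CCK-8 added after 5 days, 4 h at 37 °C, absorbance at 450 nm. IC50 averaged from three separate determinations (at least two independent runs, duplicate wells). PC-3 grown in DMEM/F12 (1:1), LO2 in RPMI 1640, both with 10% FBS.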
(Tetrazolium assays rely on reduction of a dye to a coloured formazan, in cell work by metabolically active cells.)

Assay [7] deals with T2, Protein cereblon/Cyclin-dependent kinase 9 (Homo sapiens). Kind of assay: Protac activity at CRBN/CDK9 in AR-negative human PC3 cells assessed as induction of CDK9 protein degradation at 1 uM after 12 hrs by Western blot analysis. It counts as cell-based. As to conditions: PC-3. In outline:
as §2

Assay [8] deals with T1, Protein cereblon/Cyclin-dependent kinase 2 (Homo sapiens). Briefly: Protac activity at CRBN/CDK2 in AR-negative human PC3 cells assessed as CDK2 degradation at 1 uM preincubated with pomalidomide for 2 hrs and measured after 8 hrs by Western blot analysis. The format is cell-based. As to conditions: PC-3. In outline: (§3)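 PC-3 cells pretreated 2 h with 10 µM DMSO, AT-7519, pomalidomide or MG-132, then degrader at 1 µM for 8 h. CDK2 immunoblotted against β-tubulin loading control, with 50 µg protein per lane on 10% SDS-PAGE and ECL detection.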

Assay [9] shares this target. Kind of assay: Protac activity at CRBN/CDK2 in AR-negative human PC3 cells assessed as CDK2 degradation at 1 uM preincubated with proteasome inhibitor MG132 for 2 hrs and measured after 8 hrs by Western blot analysis. It counts as cell-based. As to conditions: PC-3. In outline:
as §3

The target in assay [10] is Protein cereblon/Cyclin-dependent kinase 5 (Homo sapiens) (UniProt Q00535+Q96SW2). Briefly: Protac activity at CRBN/CDK5 in AR-negative human PC3 cells assessed as induction of CDK5 protein degradation at 1 uM after 12 hrs by Western blot analysis. It counts as cell-based. The conditions noted are these: PC-3. In outline:
as §1

Assay [11] addresses T2, Protein cereblon/Cyclin-dependent kinase 9 (Homo sapiens). Briefly: Protac activity at CRBN/CDK9 in AR-negative human PC3 cells assessed as induction of CDK9 protein degradation at 5 uM after 12 hrs by Western blot analysis. It counts as cell-based. As to conditions: PC-3. In outline: as §2
Assay [12] concerns the target T1, Protein cereblon/Cyclin-dependent kinase 2 (Homo sapiens). Briefly: Protac activity at CRBN/CDK2 in AR-negative human PC3 cells assessed as CDK2 degradation at 1 uM preincubated with AT-7519 for 2 hrs and measured after 8 hrs by Western blot analysis. The conditions noted are these: PC-3.
The target of assay [13] is T3, Protein cereblon/Cyclin-dependent kinase 2/Cyclin-dependent kinase 9 (Homo sapiens, UniProt P24941+P50750+Q96SW2). Kind of assay: Protac activity at CRBN/CDK2/CDK9 in AR-negative human PC3 cells assessed as induction of CDK2 protein degradation at 5 uM after 12 hrs by Western blot analysis. The format is cell-based. The conditions noted are these: PC-3. In outline:
as §1

In assay [14] the target is T3, Protein cereblon/Cyclin-dependent kinase 2/Cyclin-dependent kinase 9. Briefly: Protac activity at CRBN/CDK2/CDK9 in AR-negative human PC3 cells assessed as induction of CDK9 protein degradation at 5 uM after 12 hrs by Western blot analysis. The format is cell-based. The conditions noted are these: PC-3. In outline: as §1
For assay [15] the target is unchanged. Kind of assay: Protac activity at CRBN/CDK2/CDK9 in AR-negative human PC3 cells assessed as induction of CDK9 protein degradation at 30 uM after 12 hrs by Western blot analysis. The format is cell-based. The conditions noted are these: PC-3. In outline: as §1
The target is the same in assay [16]. Kind of assay: Protac activity at CRBN/CDK2/CDK9 in AR-negative human PC3 cells assessed as CDK2 degradation at 10 to 10^4 nM after 12 hrs by Western blot analysis. The format is cell-based. As to conditions: PC-3.
For assay [17] the target is unchanged. Briefly: Protac activity at CRBN/CDK2/CDK9 in AR-negative human PC3 cells assessed as CDK9 degradation at 10 to 10^4 nM after 12 hrs by Western blot analysis. It counts as cell-based. As to conditions: PC-3.
For assay [18] the target is unchanged. Kind of assay: Protac activity at CRBN/CDK2/CDK9 in AR-negative human PC3 cells assessed as CDK2 degradation at 10^-1 to 10^3 nM after 12 hrs by Western blot analysis. It counts as cell-based. The conditions noted are these: PC-3.
Assay [19] shares this target. Briefly: Protac activity at CRBN/CDK2/CDK9 in AR-negative human PC3 cells assessed as CDK9 degradation at 10^-1 to 10^3 nM after 12 hrs by Western blot analysis. The format is cell-based. As to conditions: PC-3.
Assay [20] has as its system PC-3. Kind of assay: Induction of cell cycle arrest in human PC3 cells assessed as accumulation at G0/G1 phase at 3 uM after 48 hrs by propidium iodide staining based flow cytometry (reference value: 59.80%). The format is functional. (In general: In flow cytometry, cells or beads pass a laser one at a time.)
For assay [21], the system named is PC-3. Briefly: Induction of cell cycle arrest in human PC3 cells assessed as accumulation at S phase at 3 uM after 48 hrs by propidium iodide staining based flow cytometry (reference value: 17.96%). The format is functional.
For assay [22], the system named is PC-3. Briefly: Induction of cell cycle arrest in human PC3 cells assessed as accumulation at G2/M phase at 3 uM after 48 hrs by propidium iodide staining based flow cytometry (reference value: 22.24%). It counts as functional.

SMILES strings stand for the structures. The source made the active and inactive calls. The rule behind the calls is not given here.

Protein cereblon/Cyclin-dependent kinase 5 (Homo sapiens), sequence (Q00535 whole entry, looked up): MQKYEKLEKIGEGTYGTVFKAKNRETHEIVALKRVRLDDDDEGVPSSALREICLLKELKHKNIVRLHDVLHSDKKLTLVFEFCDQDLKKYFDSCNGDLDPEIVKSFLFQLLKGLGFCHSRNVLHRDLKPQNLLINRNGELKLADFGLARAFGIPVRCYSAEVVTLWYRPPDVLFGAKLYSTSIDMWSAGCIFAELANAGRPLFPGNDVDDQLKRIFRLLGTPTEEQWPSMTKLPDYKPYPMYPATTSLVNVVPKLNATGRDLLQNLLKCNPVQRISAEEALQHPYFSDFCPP
Protein cereblon/Cyclin-dependent kinase 5 (Homo sapiens), sequence (Q96SW2 whole entry, looked up): as the sequence (Q96SW2 whole entry, looked up) above

`O=C(CCC(=O)N1CCN(Cc2ccc(NC(=O)c3n[nH]cc3Nc3ncnc4[nH]ccc34)cc2)CC1)NCCCCNc1cccc2c1C(=O)N(C1CCC(=O)NC1=O)C2=O` (stereo unspecified): the result in assay [1] and in [2] was inactive. Also, the result in assay [3], in [4] and in assay [5] was Active. Besides, the IC50 in [6] was 1.38 µM.

For the compound `O=C(COc1cccc2c1C(=O)N(C1CCC(=O)NC1=O)C2=O)NCCOCCOCC(=O)N1CCC(NC(=O)c2n[nH]cc2NC(=O)c2c(Cl)cccc2Cl)CC1` (stereo unspecified), the outcome in [1], in assay [3] and in assay [11] was Active. For the same compound, the outcome in assay [7], in [8], in assay [9], in assay [10] and in assay [12] was inactive. Besides, the IC50 in assay [6] came out at 0.84 µM.

For `O=C(COc1cccc2c1C(=O)N(C1CCC(=O)NC1=O)C2=O)NCCCCCC(=O)N1CCC(NC(=O)c2n[nH]cc2NC(=O)c2c(Cl)cccc2Cl)CC1` (stereo unspecified), the result in assay [1], in assay [13], in [14] and in assay [15] was Active. For the same compound, the outcome in assay [7] and in assay [10] was inactive.

As to `CN1C(=O)CCC(N2C(=O)c3cccc(NCCNC(=O)CCC(=O)N4CCN(Cc5ccc(NC(=O)c6n[nH]cc6Nc6ncnc7[nH]ccc67)cc5)CC4)c3C2=O)C1=O` (stereo unspecified), the outcome in [16] and in assay [17] was inactive.

Take `O=C(CCC(=O)N1CCN(Cc2ccc(NC(=O)c3n[nH]cc3Nc3ncnc4[nH]ccc34)cc2)CC1)NCCNc1cccc2c1CN(C1CCC(=O)NC1=O)C2=O` (stereo unspecified): the result in assay [18] and in [19] was Active.

In the case of `CN1CCN(Cc2ccc(NC(=O)c3n[nH]cc3Nc3ncnc4[nH]ccc34)cc2)CC1`, the IC50 in assay [6] came out at 0.69 µM. Also, the Activity in assay [20] is 45.58%; in assay [21] it was 16.52%; in assay [22], 37.9%.

Regarding `O=C(CCC(=O)N1CCN(Cc2ccc(NC(=O)c3n[nH]cc3Nc3ncnc4[nH]ccc34)cc2)CC1)NCCNc1ccc2c(c1)C(=O)N(C1CCC(=O)NC1=O)C2=O` (stereo unspecified), the outcome in [18] and in assay [19] was Active.

As a reminder, the IC50 is the concentration that inhibits the measured activity by half.
